The source of these data is ChEMBL document CHEMBL1921681, “Difluoromethylbenzoxazole pyrimidine thioether derivatives: a novel class of potent non-nucleoside HIV-1 reverse transcriptase inhibitors” (J Med Chem, 2011).

Data set [1] has as its system Human immunodeficiency virus 1. The data set is described as follows: Antiviral activity against Human immunodeficiency virus 1 3B infected in human MT4 cells stably transformed with HIV1 LTR-EGFP after 3 days by fluorescence microscopic analysis. In kind it is functional, organism-based. The note with it: MT4, 72 h. The procedure, abridged: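 MT4 cells carrying an HIV LTR-EGFP reporter (150 000 cells/mL) infected with HIV-1 IIIB at MOI 0.01, with or without graded inhibitor concentrations. After 3 days, replication read as EGFP fluorescence and expressed as EC50. Cell line maintained in RPMI 1640 with 10% heat-inactivated FCS, 2 mM L-glutamine, gentamicin, G418, at 37 °C, 5% CO2.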

Data set [2] relates to Human immunodeficiency virus 1. The data set is described as follows: Antiviral activity against Human immunodeficiency virus 1 HXB2 harboring reverse transcriptase K103N and Y181C mutant infected in human MT4 cells stably transformed with HIV1 LTR-EGFP after 3 days by fluorescence microscopic analysis. It is filed as functional, organism-based. The settings on record: Human immunodeficiency virus 1, HXB2, MT4, 72 h.

Data set [3] in a line: Cytotoxicity against mock infected human MT4 cells after 3 days by EGFP fluorescence microscopic analysis. In kind it is cell-based. The procedure, abridged:
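Mock-infected MT4 cells stably carrying a CMV-EGFP reporter, seeded at 150 000 cells/mL and cultured with or without serial compound concentrations. MT4 cells kept in RPMI 1640 with 10% heat-inactivated FCS, 2 mM L-glutamine, 0.1% NaHCO3, gentamicin and G418, at 37 °C under 5% CO2. After 3 days, proliferation was read as EGFP fluorescence, giving CC50.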

Data set [4] in a line: Selectivity ratio of CC50 for mock-infected human MT4 cells to EC50 for Human immunodeficiency virus 1 3B infected in human MT4 cells. It is filed as ADME, cell-based. The note with it: read-out: Ratio CC50/EC50. The procedure, abridged:
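Ratio of two values run in parallel. CC50 came from mock-infected CMV-EGFP MT4 cells (150 000 cells/mL, 3 days, EGFP fluorescence). EC50 came from MT4-LTR-EGFP cells (150 000 cells/mL) infected with HIV-1 IIIB at MOI 0.01 with or without inhibitor, with replication read as EGFP fluorescence after 3 days. SI = CC50/EC50.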

A short description of data set [5]: Aqueous solubility of the compound. In kind it is physicochemical. The note with it: buffer.
Data set [6] in a line: Lipophilicity, log D of the compound. It is filed as physicochemical. The settings on record: octanol/water.
Data set [7] in a line: Dissociation constant, pKa of the compound. It is filed as physicochemical.
Data set [8] is described as follows: Apparent permeability of the compound across human Caco2 cells. In kind it is ADME, cell-based. The settings on record: Caco-2. A general note: Caco-2 monolayers are a common model of the intestinal barrier.
Data set [9] is described as follows: Metabolic stability of the compound in human liver microsomes after 15 mins. It is filed as ADME, Microsome. The settings on record: read-out: Stability.
A further data set has as its target Cytochrome P450 3A4 (Homo sapiens, UniProt P08684). Put plainly: Inhibition of CYP3A4. In kind it is ADME.
The next data set has as its target Cytochrome P450 2C9 (Homo sapiens, UniProt P11712). Put plainly: Inhibition of CYP2C9. It is filed as ADME.
Another data set deals with Cytochrome P450 2D6 (Homo sapiens, UniProt P10635). Put plainly: Inhibition of CYP2D6. It is filed as ADME.
Data set [10] has as its system Human immunodeficiency virus 1. Put plainly: Selectivity ratio of EC50 for Human immunodeficiency virus 1 HXB2 harboring reverse transcriptase K103N and Y181C mutant infected in human MT4 cells to EC50 for Human immunodeficiency virus 1 3B infected in human MT4 cells. It is filed as functional.

Values after ≈ are worked out from the molar mass of the structure shown.

Chain of Cytochrome P450 2C9 (P11712 whole entry): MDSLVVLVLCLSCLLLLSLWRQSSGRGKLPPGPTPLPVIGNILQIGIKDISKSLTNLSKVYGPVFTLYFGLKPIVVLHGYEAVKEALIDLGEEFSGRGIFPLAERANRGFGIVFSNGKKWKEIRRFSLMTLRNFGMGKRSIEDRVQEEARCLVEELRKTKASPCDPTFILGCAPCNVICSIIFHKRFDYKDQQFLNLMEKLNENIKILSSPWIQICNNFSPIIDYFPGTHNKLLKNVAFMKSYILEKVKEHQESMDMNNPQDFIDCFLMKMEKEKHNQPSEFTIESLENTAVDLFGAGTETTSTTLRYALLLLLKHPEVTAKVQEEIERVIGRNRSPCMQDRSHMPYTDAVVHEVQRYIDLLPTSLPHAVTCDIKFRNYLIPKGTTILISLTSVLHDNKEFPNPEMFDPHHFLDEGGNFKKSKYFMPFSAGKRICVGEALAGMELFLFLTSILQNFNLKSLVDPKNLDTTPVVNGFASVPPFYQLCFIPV
Chain of Cytochrome P450 3A4 (P08684 whole entry): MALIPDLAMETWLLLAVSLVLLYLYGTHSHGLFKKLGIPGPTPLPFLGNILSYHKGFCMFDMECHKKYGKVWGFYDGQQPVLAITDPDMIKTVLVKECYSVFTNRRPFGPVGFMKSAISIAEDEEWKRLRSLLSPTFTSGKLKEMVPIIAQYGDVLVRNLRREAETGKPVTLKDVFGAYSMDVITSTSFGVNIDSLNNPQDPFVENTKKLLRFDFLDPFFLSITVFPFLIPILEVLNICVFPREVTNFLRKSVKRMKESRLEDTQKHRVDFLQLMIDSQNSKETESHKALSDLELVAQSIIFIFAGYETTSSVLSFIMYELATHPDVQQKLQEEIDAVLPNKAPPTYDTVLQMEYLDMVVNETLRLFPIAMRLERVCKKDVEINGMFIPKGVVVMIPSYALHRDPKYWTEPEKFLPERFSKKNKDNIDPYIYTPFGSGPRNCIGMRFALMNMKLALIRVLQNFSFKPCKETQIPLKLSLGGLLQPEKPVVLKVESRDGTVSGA
Chain of Cytochrome P450 2D6 (P10635 whole entry): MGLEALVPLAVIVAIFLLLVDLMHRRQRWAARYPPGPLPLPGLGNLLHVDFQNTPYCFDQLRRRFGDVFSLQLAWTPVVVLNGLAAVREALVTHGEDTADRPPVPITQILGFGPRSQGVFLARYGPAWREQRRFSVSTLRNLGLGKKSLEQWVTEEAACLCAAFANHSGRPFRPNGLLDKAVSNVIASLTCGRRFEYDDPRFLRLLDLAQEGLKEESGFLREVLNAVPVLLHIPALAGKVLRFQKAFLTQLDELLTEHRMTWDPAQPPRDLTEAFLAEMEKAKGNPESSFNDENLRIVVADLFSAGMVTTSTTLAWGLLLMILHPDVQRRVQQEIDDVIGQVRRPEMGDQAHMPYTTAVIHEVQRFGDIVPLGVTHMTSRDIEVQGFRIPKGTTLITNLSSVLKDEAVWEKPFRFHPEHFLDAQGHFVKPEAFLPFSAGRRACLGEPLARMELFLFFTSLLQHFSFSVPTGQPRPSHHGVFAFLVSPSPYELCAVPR

`FC(F)(Sc1ncccn1)c1nc2ccccc2o1` displayed an EC50 in data set [1] of 3.14 µM.
Regarding `Cc1ccnc(SC(F)(F)c2nc3ccccc3o2)n1`, the EC50 in data set [2] amounted to 67 µM; in [1] it was 0.11 µM. The same compound yielded a 50% cytotoxic concentration (CC50) at 72 h in data set [3] of more than 100 µM. In [4], the selectivity ratio is more than 800. In data set [5], this compound yielded a solubility of 200 µM (≈ 58.7 µg/mL). The logD in data set [6] amounted to 3.9. Moreover, the pKa in [7] came out at 3.6. Besides, the apparent permeability coefficient (Papp) in [8] turned out to be 34.6 ×10⁻⁶ cm/s. The remaining at 0.25 h in [9] amounted to 90%. The “inhibition (INH)” value against Cytochrome P450 3A4, at Cytochrome P450 2C9 and at Cytochrome P450 2D6 was less than 30% in each case.
As for `Cc1cc(C)nc(SC(F)(F)c2nc3ccccc3o2)n1`, the EC50 in data set [2] was 77.2 µM; in [1] it was 0.95 µM. This compound registered a half-maximal cytotoxic concentration (CC50) at 72 h in [3] of more than 98.4 µM. Moreover, in [4], the selectivity ratio is more than 100. For the same compound, the pKa in data set [7] worked out at 1.3.
For `Cc1ccnc(SC(F)(F)c2nc3cccc(C)c3o2)n1`, the EC50 in data set [2] came to 55.4 µM; in data set [1] it was 0.2 µM. Moreover, the CC50 at 72 h in data set [3] is more than 98.4 µM. For the same compound, the selectivity ratio in data set [4] is more than 490.
As to `Cc1ccnc(SC(F)(F)c2nc3cccc(Cl)c3o2)n1`, the values for the EC50 in data set [2] and in data set [1] were 60 µM and 0.14 µM, respectively. In addition, the 50% cytotoxic concentration (CC50) at 72 h in data set [3] is more than 98.4 µM. Besides, the selectivity ratio in data set [4] is more than 700. Moreover, the “Ratio EC50” value in data set [10] stood at 30.
Take `Cc1ccnc(SC(F)(F)c2nc3c(C)cccc3o2)n1`: the half-maximal effective concentration (EC50) in [2] was more than 98.4 µM; in data set [1], 0.17 µM. The compound also returned a CC50 at 72 h in data set [3] of more than 98.4 µM. Also, the selectivity ratio in data set [4] was more than 570.
With `Cc1ccnc(SC(F)(F)c2nc3c(Cl)cccc3o2)n1`, the 50% effective concentration (EC50) in [2] stood at 79 µM; in [1], 0.098 µM. The half-maximal cytotoxic concentration (CC50) at 72 h in data set [3] is more than 98.4 µM. In addition, in data set [4], the selectivity ratio is more than 1000. Also, the “Ratio EC50” value in [10] is on record as 30.
Take `Cc1cccc2oc(C(F)(F)Sc3nccc(N)n3)nc12`: the EC50 in [2] was more than 20 µM; in data set [1], 0.83 µM. In [3], this compound showed a 50% cytotoxic concentration (CC50) at 72 h of 20 µM. The selectivity ratio in data set [4] amounted to 24.
`Nc1ccnc(SC(F)(F)c2nc3c(Cl)cccc3o2)n1`: the EC50 in data set [2] and in [1] was more than 28 µM each time. In data set [3], it took 28.8 µM to reach half-maximal cytotoxicity (CC50 at 72 h). The selectivity ratio in data set [4] is less than 1. Also, the “Ratio EC50” value in [10] was found to be 30.
Turning to `FC(F)(Sc1nccc(C2CC2)n1)c1nc2ccccc2o1`, the concentration for a half-maximal effect (EC50) was 67.9 µM in data set [2] and 0.16 µM in data set [1]. Further, half-maximal cytotoxicity in [3] (CC50 at 72 h) was put at 77.5 µM. The selectivity ratio in data set [4] is 484.
In the same order, the values of `CCc1ccnc(SC(F)(F)c2nc3ccccc3o2)n1` are 57 µM, 0.0064 µM, more than 98 µM and more than 15000.
With `CC(C)c1ccnc(SC(F)(F)c2nc3ccccc3o2)n1`, the 50% effective concentration (EC50) is more than 98.4 µM in [2] and 0.13 µM in [1]. In data set [3], this compound yielded a CC50 at 72 h of more than 98.4 µM. The selectivity ratio in [4] is more than 774.
For the compound `Nc1ccnc(SC(F)(F)c2nc3ccccc3o2)n1`, the figures for the half-maximal effective concentration (EC50) in [2] and in [1] were more than 33 µM and 0.26 µM, respectively. This compound registered a CC50 at 72 h in data set [3] of 33.5 µM. Also, in data set [4], the selectivity ratio is 129.
In the same order, the values of `COCc1ccnc(SC(F)(F)c2nc3ccccc3o2)n1` are more than 98.4 µM, 0.66 µM, more than 98.4 µM and more than 142.
For the compound `Cc1ccnc(S(=O)(=O)C(F)(F)c2nc3ccccc3o2)n1`, the EC50 in data set [2] is more than 61 µM; in [1], 7.9 µM. Moreover, in data set [3], half-maximal cytotoxicity (CC50 at 72 h) was put at 61 µM. Besides, the selectivity ratio in data set [4] amounted to 8.
The matching figures for `CC(=O)Nc1ccnc(SC(F)(F)c2nc3ccccc3o2)n1`: more than 98.4 µM, 43.3 µM, more than 98.4 µM and more than 2.3.
`c1cnc(SCc2nc3ccccc3o2)nc1` gave an EC50 in data set [1] of 35.3 µM.

As usually defined, the EC50 is the concentration giving half of the maximal effect. Low readings indicate higher potency in that assay, high ones lower potency in that assay. Broadly, the CC50 is the concentration that lowers cell viability or growth by half. A low value points to harm at low concentration. What is called solubility is the dissolved amount per volume that the medium holds. A low value points to little dissolved substance. For orientation: logD means the decadic logarithm of the distribution of all forms, ionised or not, between an organic phase and buffer at a given pH. Read a low logD as a more hydrophilic compound. For orientation: pKa means the pH at which an ionisable group is half protonated. For orientation: Papp means the rate of passage across a membrane or cell layer, normalised by area and donor concentration.
